Measured values as given in ChEMBL document CHEMBL1123503, “Synthesis and biological activity of 3-amino-5-(3,5-diamino-6-chloropyrazin-2-yl)-1,2,4-oxadiazole: an amiloride prodrug” (1986).
Several values for one entry are separate records, joined by “and”; a condition that tells them apart may be missing. Equal values may be shown once.

Assays:
Rattus norvegicus [1] = assay: Compound was evaluated for diuretic activity determined by the ability to induce electrolytic excretion (Na+) at a time period of 0-24 hr for dose 9 mg/kg; type: functional, Urine
Procedure, shortened: (§1)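 Female Sprague-Dawley rats weighing 160-170 g were dosed orally at 3, 9, 27 or 81 mg/kg, housed three per cage, with three cages per dose. Urinary Na+, K+ and Cl- (mequiv × 100) and urine volume (mL) were measured over 0-5 h and 0-24 h after dosing. A placebo group was run alongside.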

Rattus norvegicus [2] = assay: Compound was evaluated for diuretic activity determined by the ability to induce electrolytic excretion (Na+) at a time period of 0-24 hr for dose 3 mg/kg; type: functional, Urine; procedure, shortened: as §1
Rattus norvegicus [3] = assay: Compound was evaluated for diuretic activity determined by the ability to induce electrolytic excretion (K+) at a time period of 0-5 hr for dose 3 mg/kg; type: functional, Urine; procedure, shortened: as §1
Rattus norvegicus [4] = assay: Compound was evaluated for diuretic activity determined by the ability to induce electrolytic excretion (Cl-) at a time period of 0-5 hr for dose 27 mg/kg; type: functional, Urine; procedure, shortened: as §1
Rattus norvegicus [5] = assay: Urine volumes in Sprague-Dawley rats was determined at time period of 0-5 hours at 81 mg/kg; type: functional; procedure, shortened: as §1
Rattus norvegicus [6] = assay: Compound was evaluated for diuretic activity determined by the ability to induce electrolytic excretion (Na+) at a time period of 0-5 hr for dose 27 mg/kg; type: functional, Urine; procedure, shortened: as §1
Rattus norvegicus [7] = assay: Compound was evaluated for diuretic activity determined by the ability to induce electrolytic excretion (Cl-) at a time period of 0-24 hr for dose 27 mg/kg; type: functional, Urine; procedure, shortened: as §1
Rattus norvegicus [8] = assay: Compound was evaluated for diuretic activity determined by the ability to induce electrolytic excretion (K+) at a time period of 0-5 hr for dose 81 mg/kg; type: functional, Urine; procedure, shortened: as §1
Rattus norvegicus [9] = assay: Compound was evaluated for diuretic activity determined by the ability to induce electrolytic excretion (Na+) at a time period of 0-24 hr for dose 27 mg/kg; type: functional, Urine; procedure, shortened: as §1
Rattus norvegicus [10] = assay: Urine volumes in Sprague-Dawley rats was determined at time period of 0-5 hours at 3 mg/kg; type: functional; procedure, shortened: as §1
Rattus norvegicus [11] = assay: Compound was evaluated for diuretic activity determined by the ability to induce electrolytic excretion (Cl-) at a time period of 0-5 hr for dose 9 mg/kg; type: functional, Urine; procedure, shortened: as §1
Rattus norvegicus [12] = assay: Compound was evaluated for diuretic activity determined by the ability to induce electrolytic excretion (K+) at a time period of 0-24 hr for dose 3 mg/kg; type: functional, Urine; procedure, shortened: as §1
Rattus norvegicus [13] = assay: Compound was evaluated for diuretic activity determined by the ability to induce electrolytic excretion (K+) at a time period of 0-24 hr for dose 9 mg/kg; type: functional, Urine; procedure, shortened: as §1
Rattus norvegicus [14] = assay: Urine volumes in Sprague-Dawley rats was determined at time period of 0-5 hours at 9 mg/kg; type: functional; procedure, shortened: as §1
Rattus norvegicus [15] = assay: Compound was evaluated for diuretic activity determined by the ability to induce electrolytic excretion (Na+) at a time period of 0-5 hr for dose 3 mg/kg; type: functional, Urine; procedure, shortened: as §1
Rattus norvegicus [16] = assay: Compound was evaluated for diuretic activity determined by the ability to induce electrolytic excretion (Na+) at a time period of 0-5 hr for dose 81 mg/kg; type: functional, Urine; procedure, shortened: as §1
Rattus norvegicus [17] = assay: Compound was evaluated for diuretic activity determined by the ability to induce electrolytic excretion (Cl-) at a time period of 0-24 hr for dose 3 mg/kg; type: functional, Urine; procedure, shortened: as §1
Rattus norvegicus [18] = assay: Compound was evaluated for diuretic activity determined by the ability to induce electrolytic excretion (Na+) at a time period of 0-5 hr for dose 9 mg/kg; type: functional, Urine; procedure, shortened: as §1
Rattus norvegicus [19] = assay: Compound was evaluated for diuretic activity determined by the ability to induce electrolytic excretion (K+) at a time period of 0-5 hr for dose 27 mg/kg; type: functional, Urine; procedure, shortened: as §1
Rattus norvegicus [20] = assay: Compound was evaluated for diuretic activity determined by the ability to induce electrolytic excretion (Na+) at a time period of 0-24 hr for dose 81 mg/kg; type: functional, Urine; procedure, shortened: as §1
Rattus norvegicus [21] = assay: Compound was evaluated for diuretic activity determined by the ability to induce electrolytic excretion (Cl-) at a time period of 0-24 hr for dose 81 mg/kg; type: functional, Urine; procedure, shortened: as §1
Rattus norvegicus [22] = assay: Compound was evaluated for diuretic activity determined by the ability to induce electrolytic excretion (Cl-) at a time period of 0-5 hr for dose 81 mg/kg; type: functional, Urine; procedure, shortened: as §1
Rattus norvegicus [23] = assay: Compound was evaluated for diuretic activity determined by the ability to induce electrolytic excretion (K+) at a time period of 0-24 hr for dose 27 mg/kg; type: functional, Urine; procedure, shortened: as §1
Rattus norvegicus [24] = assay: Compound was evaluated for diuretic activity determined by the ability to induce electrolytic excretion (K+) at a time period of 0-24 hr for dose 81 mg/kg; type: functional, Urine; parameters: unit: mequiv × 100; procedure, shortened: as §1
Rattus norvegicus [25] = assay: Urine volumes in Sprague-Dawley rats was determined at time period of 0-5 hours at 27 mg/kg; type: functional; procedure, shortened: as §1
Rattus norvegicus [26] = assay: Compound was evaluated for diuretic activity determined by the ability to induce electrolytic excretion (Cl-) at a time period of 0-24 hr for dose 9 mg/kg; type: functional, Urine; procedure, shortened: as §1
Rattus norvegicus [27] = assay: Compound was evaluated for diuretic activity determined by the ability to induce electrolytic excretion (K+) at a time period of 0-5 hr for dose 9 mg/kg; type: functional, Urine; procedure, shortened: as §1
Rattus norvegicus [28] = assay: Compound was evaluated for diuretic activity determined by the ability to induce electrolytic excretion (Cl-) at a time period of 0-5 hr for dose 3 mg/kg; type: functional, Urine; procedure, shortened: as §1
Rattus norvegicus [29] = assay: Urine volumes was determined in Sprague-Dawley rats at time period of 0-5 hours at 81 mg/kg; type: functional
Procedure, shortened: (§2)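 Female Sprague-Dawley rats (160-170 g) were dosed orally at 3-81 mg/kg, with a placebo group. Housing was three rats per cage and three cages per dose. Urinary Na+, K+ and Cl- (mequiv × 100) and urine volume were measured over 0-5 h and 0-24 h.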

Rattus norvegicus [30] = assay: Urine volumes was determined in Sprague-Dawley rats at time period of 0-5 hours at 27 mg/kg; type: functional; procedure, shortened: as §2
Canis familiaris [31] = assay: Compound was evaluated for percentage recovery from urine after administration of 0.3 mg/kg dose; type: functional, organism-based; parameters: dose 0.3 mg/kg; settings: Canis lupus familiaris
Procedure, shortened: (§3)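 Catheterized mongrel dogs (average 14-16 kg, 6 per group) were given oral doses of 0.1-1.0 mg/kg. Urine was collected at 0-6 h and 6-24 h. Each 1-mL aliquot was partitioned between saturated Na2CO3 and ethyl acetate, and the organic phase was back-extracted into 0.5 N HCl. Amiloride in the acid phase was read spectrofluorometrically (excitation 365 nm, emission 420 nm). Results are mean ± SD, with % recovery.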

Rattus norvegicus [32] = assay: Urine volumes was determined in Sprague-Dawley rats at time period of 0-5 hours at 9 mg/kg; type: functional; procedure, shortened: as §2
Canis familiaris [33] = assay: Compound was evaluated for urinary levels (mg) after administration at time period
Rattus norvegicus [34] = assay: Urine volumes was determined at time period of 0-5 hours for dose 9 mg/kg; type: functional; procedure, shortened: as §2
Rattus norvegicus [35] = assay: Urine volumes was determined in Sprague-Dawley rats at time period of 0-5 hours at 3 mg/kg; type: functional; procedure, shortened: as §2
Rattus norvegicus [36] = assay: Urine volumes was determined at time period of 0-5 hours for dose 27 mg/kg; type: functional; procedure, shortened: as §2
Rattus norvegicus [37] = assay: Compound was evaluated for diuretic activity to induce electrolytic excretion (Cl-) at a time period of 0-24 hr for dose 3 mg/kg; type: functional, Urine; procedure, shortened: as §2
Canis familiaris [38] = assay: Compound was evaluated for percentage recovery from urine after administration of 0.1 mg/kg dose; type: functional, organism-based; parameters: dose 0.1 mg/kg; settings: Canis lupus familiaris; procedure, shortened: as §3

`C[n+]1oc(-c2nc(Cl)c(N)nc2N)nc1N.[I-]` showed a Diuretic effect (Rattus norvegicus [1]) of 296, a Diuretic effect (Rattus norvegicus [2]) of 281 and a Diuretic effect (Rattus norvegicus [3]) of 3. The Diuretic effect (Rattus norvegicus [4]) was 49, the Urine volume (Rattus norvegicus [5]) was 29 mL and the Diuretic effect (Rattus norvegicus [6]) was 104. The Diuretic effect (Rattus norvegicus [7]) was 277, the Diuretic effect (Rattus norvegicus [8]) was 7 and the Diuretic effect (Rattus norvegicus [9]) was 389. The Urine volume (Rattus norvegicus [10]) was 25 mL, the Diuretic effect (Rattus norvegicus [11]) was 39 and the Diuretic effect (Rattus norvegicus [12]) was 139. The Diuretic effect (Rattus norvegicus [13]) was 92, the Urine volume (Rattus norvegicus [14]) was 25 mL and the Diuretic effect (Rattus norvegicus [15]) was 17. It also gave a Diuretic effect (Rattus norvegicus [16]) of 135, a Diuretic effect (Rattus norvegicus [17]) of 203 and a Diuretic effect (Rattus norvegicus [18]) of 79. The Diuretic effect (Rattus norvegicus [19]) was 4, the Diuretic effect (Rattus norvegicus [20]) was 433 and the Diuretic effect (Rattus norvegicus [21]) was 326. The Diuretic effect (Rattus norvegicus [22]) was 95, the Diuretic effect (Rattus norvegicus [23]) was 89 and the Diuretic effect (Rattus norvegicus [24]) was 96. It also gave a Urine volume (Rattus norvegicus [25]) of 27 mL, a Diuretic effect (Rattus norvegicus [26]) of 204 and a Diuretic effect (Rattus norvegicus [27]) of 2. It also gave a Diuretic effect (Rattus norvegicus [28]) of 28.
`N=C(N)NC(=O)c1nc(Cl)c(N)nc1N` [AMILORIDE] showed a Diuretic effect (Rattus norvegicus [1]) of 207, a Diuretic effect (Rattus norvegicus [2]) of 153 and a Diuretic effect (Rattus norvegicus [3]) of 5. The Diuretic effect (Rattus norvegicus [4]) was 105, the Diuretic effect (Rattus norvegicus [6]) was 180 and the Diuretic effect (Rattus norvegicus [7]) was 180. For the same compound, the Diuretic effect (Rattus norvegicus [8]) was 6, the Urine volume (Rattus norvegicus [29]) was 28 mL and the Diuretic effect (Rattus norvegicus [9]) was 206. For the same compound, the Urine volume (Rattus norvegicus [30]) was 36 mL, the Recovery (Canis familiaris [31]) was 29.3% and the Diuretic effect (Rattus norvegicus [11]) was 96. For the same compound, the Diuretic effect (Rattus norvegicus [12]) was 83, the Diuretic effect (Rattus norvegicus [13]) was 67 and the Urine volume (Rattus norvegicus [32]) was 33 mL. It also gave a Diuretic effect (Rattus norvegicus [15]) of 156, a Diuretic effect (Rattus norvegicus [16]) of 158 and a Diuretic effect (Rattus norvegicus [18]) of 162. The Diuretic effect (Rattus norvegicus [19]) was 7, the Diuretic effect (Rattus norvegicus [20]) was 458 and the Diuretic effect (Rattus norvegicus [21]) was 328. The Urinary level (Canis familiaris [33]) was 0.41 mg, the Diuretic effect (Rattus norvegicus [22]) was 93 and the Diuretic effect (Rattus norvegicus [23]) was 82. For the same compound, the Diuretic effect (Rattus norvegicus [34]) was 1, the Diuretic effect (Rattus norvegicus [24]) was 47 and the Urine volume (Rattus norvegicus [35]) was 35 mL. For the same compound, the Diuretic effect (Rattus norvegicus [26]) was 176, the Diuretic effect (Rattus norvegicus [36]) was 3.4 and the Diuretic effect (Rattus norvegicus [37]) was 139. The Recovery (Canis familiaris [38]) was 41.4% and 40%, the Diuretic effect (Rattus norvegicus [27]) was 6 and the Diuretic effect (Rattus norvegicus [28]) was 90.
